Test [1] deals with T1, Coagulation factor XI (Homo sapiens, UniProt P03951). The experiment in a line: Inhibition of human FXIa using S-2366 as chromogenic substrate preincubated with enzyme for 10 mins followed by substrate addition by spectrophotometric analysis.
Test [2] addresses T1, Coagulation factor XI. Nature of the test: Inhibition of human FXIa using S-2366 as chromogenic substrate preincubated with enzyme for 10 mins followed by substrate addition by spectrophotometric analysis relative to control. Also noted: concentration or dose not given beside the values. The essentials: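 hFXIa (0.765 nM final) preincubated with inhibitor or reference solution for 10 min at 37 °C in pH 7.4 buffer (50 mM Tris-HCl, 150 mM NaCl, 0.1% PEG8000, 0.02% Tween80). S-2366 (345 μM final) then added, and residual activity read on a microplate reader.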

Test [3] has as its target Prothrombin (Homo sapiens) (UniProt P00734). The experiment in a line: Inhibition of human thrombin at 500 uM by chromogenic substrate hydrolysis assay.
The target of test [4] is T2, Coagulation factor VII (Homo sapiens) (UniProt P08709).
T2 sequence (whole entry): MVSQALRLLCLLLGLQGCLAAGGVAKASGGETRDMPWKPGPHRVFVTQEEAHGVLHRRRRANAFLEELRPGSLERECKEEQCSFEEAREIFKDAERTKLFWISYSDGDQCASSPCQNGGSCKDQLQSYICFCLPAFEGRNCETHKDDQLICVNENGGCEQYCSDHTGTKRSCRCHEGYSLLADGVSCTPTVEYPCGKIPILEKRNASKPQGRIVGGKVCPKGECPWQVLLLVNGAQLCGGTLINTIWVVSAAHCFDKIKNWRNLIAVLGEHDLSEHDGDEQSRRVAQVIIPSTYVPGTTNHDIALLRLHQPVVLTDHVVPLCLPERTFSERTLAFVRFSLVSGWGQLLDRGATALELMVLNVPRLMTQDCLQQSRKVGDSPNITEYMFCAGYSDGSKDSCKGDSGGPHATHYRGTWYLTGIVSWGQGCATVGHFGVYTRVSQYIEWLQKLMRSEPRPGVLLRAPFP
Nature of the test: Inhibition of FVIIa (unknown origin) at 500 uM by chromogenic substrate hydrolysis assay.

Test [5] addresses Coagulation factor IX (Homo sapiens) (UniProt P00740). Nature of the test: Inhibition of human FIXa at 500 uM by chromogenic substrate hydrolysis assay.
The target in test [6] is Plasma kallikrein (Homo sapiens) (UniProt P03952). Nature of the test: Inhibition of Kallikrein in human plasma at 500 uM by chromogenic substrate hydrolysis assay. It is filed as cell-free.
Chain of Plasma kallikrein (Homo sapiens) (P03952 20-390 limits assumed): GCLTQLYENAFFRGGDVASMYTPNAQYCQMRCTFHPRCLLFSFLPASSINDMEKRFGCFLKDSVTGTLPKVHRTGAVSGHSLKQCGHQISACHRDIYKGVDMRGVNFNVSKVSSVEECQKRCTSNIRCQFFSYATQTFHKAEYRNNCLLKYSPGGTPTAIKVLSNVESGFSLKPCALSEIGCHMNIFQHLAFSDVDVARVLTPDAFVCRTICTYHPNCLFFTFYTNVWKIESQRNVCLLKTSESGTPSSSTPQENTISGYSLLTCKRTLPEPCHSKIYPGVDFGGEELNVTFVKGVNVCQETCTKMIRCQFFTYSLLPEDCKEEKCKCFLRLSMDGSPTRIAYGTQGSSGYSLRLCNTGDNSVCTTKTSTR
Chain of Plasma kallikrein (Homo sapiens) (P03952 391-638 limits assumed): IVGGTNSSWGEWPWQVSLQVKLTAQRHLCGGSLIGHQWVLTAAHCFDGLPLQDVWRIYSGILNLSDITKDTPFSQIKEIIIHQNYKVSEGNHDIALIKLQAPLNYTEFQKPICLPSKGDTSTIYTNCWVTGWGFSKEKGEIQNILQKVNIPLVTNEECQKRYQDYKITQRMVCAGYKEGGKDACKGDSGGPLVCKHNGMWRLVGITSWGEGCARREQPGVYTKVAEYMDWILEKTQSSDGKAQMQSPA
The target in test [7] is Chymotrypsinogen A (Bos taurus) (UniProt P00766). Nature of the test: Inhibition of bovine alpha-chymotrypsin at 500 uM by chromogenic substrate hydrolysis assay.
Test [8] is filed under the species Homo sapiens. The experiment in a line: Selectivity for inhibition of human FXIa over human thrombin.
The species entered for test [9] is Homo sapiens. Nature of the test: Selectivity for inhibition of human FXIa over FVIIa (unknown origin).
Test [10] is filed under the species Homo sapiens. Nature of the test: Selectivity for inhibition of human FXIa over human FIXa.
The species named for test [11] is Homo sapiens. The experiment in a line: Selectivity for inhibition of human FXIa over human FXa.
For test [12], the species on record is Homo sapiens. The experiment in a line: Selectivity for inhibition of human FXIa over Kallikrein in human plasma. It is filed as cell-free.
Test [13] is described as follows: Selectivity for inhibition of human FXIa over bovine trypsin.
Test [14] is described as follows: Selectivity for inhibition of human FXIa over bovine alpha-chymotrypsin.
In test [15] the target is Coagulation factor X (Homo sapiens) (UniProt P00742). The experiment in a line: Inhibition of human FXa using methoxycarbonyl-D-cyclohexylglycyl-Gly-Arg-p-nitroanilide as substrate at >200 uM by chromogenic substrate hydrolysis assay.
Chain of Coagulation factor X (Homo sapiens) (P00742 41-179 limits assumed): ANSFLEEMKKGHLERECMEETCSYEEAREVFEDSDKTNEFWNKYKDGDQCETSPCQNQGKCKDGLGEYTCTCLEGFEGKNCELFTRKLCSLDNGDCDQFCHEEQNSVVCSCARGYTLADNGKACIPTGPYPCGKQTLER
Chain of Coagulation factor X (Homo sapiens) (P00742 235-488 limits assumed): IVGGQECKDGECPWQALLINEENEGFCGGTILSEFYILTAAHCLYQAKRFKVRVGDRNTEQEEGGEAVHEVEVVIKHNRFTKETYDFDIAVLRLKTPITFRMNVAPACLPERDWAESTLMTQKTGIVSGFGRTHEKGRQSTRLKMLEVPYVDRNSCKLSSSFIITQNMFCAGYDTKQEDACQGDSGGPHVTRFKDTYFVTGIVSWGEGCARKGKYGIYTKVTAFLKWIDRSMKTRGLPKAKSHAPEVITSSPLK
For test [16], the species on record is Bos taurus. Nature of the test: Inhibition of bovine trypsin using S-2222 as chromogenic substrate at >200 uM by chromogenic substrate hydrolysis assay.
Test [17] has as its target Coagulation factor X (Homo sapiens) (UniProt P00742). The experiment in a line: Inhibition of human FXa using methoxycarbonyl-D-cyclohexylglycyl-Gly-Arg-p-nitroanilide as substrate at 500 uM by chromogenic substrate hydrolysis assay.
For test [18], the species on record is Bos taurus. Nature of the test: Inhibition of bovine trypsin using S-2222 as chromogenic substrate at 500 uM by chromogenic substrate hydrolysis assay.
For test [19], the species on record is Homo sapiens. Nature of the test: Inhibition of human FXIa heparin-binding site of A3 domain harboring K252A,K253A,K255A mutant and heparin-binding site of catalytic domain harboring K529A,R530A,R532A,K535A,K539A mutant using S-2366 as chromogenic substrate preincubated with enzyme for 10 mins followed by substrate addition by spectrophotometric analysis relative to control. In short, it runs like this: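 Recombinant hFXIa alanine mutants tested in 50 mM Tris-HCl pH 7.4, 150 mM NaCl, 0.1% PEG8000, 0.02% Tween80. Inhibitor and enzyme incubated 10 min at 37 °C, then S-2366 (345 μM final) added and residual activity read. IC50 and maximal inhibition efficacy (ΔY) obtained by nonlinear dose-response regression.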

The target in test [20] is T1, Coagulation factor XI. The experiment in a line: Binding affinity to active site dansylated human DEGR-FXIa assessed as hyperbolic interaction by measuring change in fluorescence intensity by fluorescence based analysis. The essentials: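 Titration of sulfated QAOs into 250 nM active-site dansylated hFXIa–DEGR in 50 mM Tris-HCl pH 7.4, 150 mM NaCl, 0.1% PEG8000, 37 °C. Emission monitored at 547 nm (excitation 345 nm). ΔFMAX, Hill coefficient n and KD obtained by nonlinear regression, using either the Hill equation or a standard hyperbolic equation. Error ±1 SE.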

Test [21] deals with T1, Coagulation factor XI. The experiment in a line: Binding affinity to active site dansylated human DEGR-FXIa assessed as maximal change in fluorescence intensity by fluorescence based analysis. In short, it runs like this: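 Dansyl fluorescence titration: aliquots of sulfated QAO added to 250 nM hFXIa–DEGR in 50 mM Tris-HCl pH 7.4, 150 mM NaCl, 0.1% PEG8000 at 37 °C. Emission read at 547 nm with excitation at 345 nm. ΔFMAX, Hill coefficient and KD come from nonlinear regression fits, using the Hill equation or a standard hyperbolic equation. Error is ±1 SE.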

The target in test [22] is T1, Coagulation factor XI. The experiment in a line: Binding affinity to active site dansylated human DEGR-FXIa assessed as change in fluorescence intensity by fluorescence based analysis.

Active and inactive are the calls of the source. No cut-off for these calls is given here. A value given as a limit tells only on which side of the number the result lay.

Consider nine compounds from ChEMBL document CHEMBL5244263, “Studies on fragment-based design of allosteric inhibitors of human factor XIa” (Bioorg Med Chem, 2020).

In general, IC50 refers to the concentration needed to halve the response being measured. Usually inhibition stands for the change of the read-out against control, counted positive when it falls. Usually Kd stands for the free concentration of one partner at which half of the binding sites on the other are occupied at equilibrium, for simple one-to-one binding.

T1 sequence (P03951 19-387 limits assumed): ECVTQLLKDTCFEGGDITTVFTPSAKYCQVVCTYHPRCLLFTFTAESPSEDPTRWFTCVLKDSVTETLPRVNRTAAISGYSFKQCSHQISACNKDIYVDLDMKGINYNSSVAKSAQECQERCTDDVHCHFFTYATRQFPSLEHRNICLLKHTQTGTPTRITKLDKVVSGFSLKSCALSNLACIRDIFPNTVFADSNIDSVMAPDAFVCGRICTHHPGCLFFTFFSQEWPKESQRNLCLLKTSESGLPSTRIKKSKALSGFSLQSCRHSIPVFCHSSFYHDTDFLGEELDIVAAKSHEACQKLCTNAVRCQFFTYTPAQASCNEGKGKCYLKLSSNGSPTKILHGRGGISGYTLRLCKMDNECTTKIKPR
T1 sequence (P03951 388-625 limits assumed): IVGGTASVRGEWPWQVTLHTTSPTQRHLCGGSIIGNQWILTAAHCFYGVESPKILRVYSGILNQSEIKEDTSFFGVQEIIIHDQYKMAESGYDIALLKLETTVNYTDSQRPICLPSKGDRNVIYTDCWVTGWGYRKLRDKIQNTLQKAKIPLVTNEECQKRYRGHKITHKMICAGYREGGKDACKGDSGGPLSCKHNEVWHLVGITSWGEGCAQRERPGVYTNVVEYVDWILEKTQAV
Chain of Coagulation factor IX (Homo sapiens) (P00740 47-191 limits assumed): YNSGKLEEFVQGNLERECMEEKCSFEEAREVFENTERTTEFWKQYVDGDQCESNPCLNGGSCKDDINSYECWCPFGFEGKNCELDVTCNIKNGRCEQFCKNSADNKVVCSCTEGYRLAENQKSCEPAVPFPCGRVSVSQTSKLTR
Chain of Coagulation factor IX (Homo sapiens) (P00740 227-461 limits assumed): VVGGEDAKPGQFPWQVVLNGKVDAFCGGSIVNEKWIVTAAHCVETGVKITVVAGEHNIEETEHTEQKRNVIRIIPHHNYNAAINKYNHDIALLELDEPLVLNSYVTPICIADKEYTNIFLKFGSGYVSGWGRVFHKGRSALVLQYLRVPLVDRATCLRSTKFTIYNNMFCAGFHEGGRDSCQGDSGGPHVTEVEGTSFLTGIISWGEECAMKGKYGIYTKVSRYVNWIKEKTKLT

For `O=c1c2ccccc2nc(-c2ccc(OS(=O)(=O)O)cc2)n1CCCCCCCCCCCn1c(-c2ccc(OS(=O)(=O)O)cc2)nc2ccccc2c1=O`, the concentration for half-maximal inhibition (IC50) on Coagulation factor XI [1] came to 14.5 µM. In addition, the inhibition against Coagulation factor XI [2] is 96%. The inhibition entry in test [3], in test [4], in [5], in [6] and in test [7] was “inactive” throughout. For the same compound, the Selectivity ratio was above 63 in the test filed under Homo sapiens [8]; above 63 in the test filed under Homo sapiens [9]; above 63 in the test listed under Homo sapiens [10]; above 25 in the test listed under Homo sapiens [11]; above 63 in the test filed under Homo sapiens [12]; above 25 in test [13]. Besides, the Selectivity ratio in test [14] was above 63. The inhibition result (in test [15]; in the test filed under Bos taurus [16]) was “Active” in each case.

In the case of `O=c1c2ccccc2nc(-c2ccc(OS(=O)(=O)O)cc2)n1CCCCCCCCCn1c(-c2ccc(OS(=O)(=O)O)cc2)nc2ccccc2c1=O`, the inhibition entry (in test [3]; in test [4]; in test [5]; in [17]; in [6]; in the test filed under Bos taurus [18]) was “inactive” in each case. In addition, the inhibition entry in [7] is “inactive”. In the test filed under Homo sapiens [19], the inhibition was 105%.

The compound `O=c1[nH]c(-c2ccc(OS(=O)(=O)O)cc2)nc2ccccc12` registered an IC50 against Coagulation factor XI [1] of 375 µM. Moreover, the outcome on Coagulation factor XI [20] was Active. Also, on Coagulation factor XI [21], the Activity is -34%. In addition, the Kd on Coagulation factor XI [22] came out at 365 µM.

As to `O=c1c2ccccc2nc(-c2cccc(OS(=O)(=O)O)c2)n1C/C=C/Cn1c(-c2cccc(OS(=O)(=O)O)c2)nc2ccccc2c1=O`, the IC50 against Coagulation factor XI [1] came to 415 µM. On Coagulation factor XI [2], the inhibition is 96%. The inhibition entry (in [3]; in [4]; in test [5]; in test [17]; in test [6]; in the test listed under Bos taurus [18]) was “inactive” in each case. Further, the inhibition result in test [7] is “inactive”. Besides, the Selectivity ratio (in the test filed under Homo sapiens [8]; in the test listed under Homo sapiens [9]; in the test filed under Homo sapiens [10]; in the test filed under Homo sapiens [11]; in the test listed under Homo sapiens [12]; in test [13]) was above 63 in each case. Moreover, in test [14], the Selectivity ratio was above 63.

For `O=c1c2ccccc2nc(-c2cccc(OS(=O)(=O)O)c2)n1Cc1ccc(Cn2c(-c3cccc(OS(=O)(=O)O)c3)nc3ccccc3c2=O)cc1`, the IC50 at Coagulation factor XI [1] worked out at 248 µM. For the same compound, the inhibition against Coagulation factor XI [2] was 100%. Besides, the inhibition result (in [3]; in [4]; in [5]; in test [17]; in [6]; in the test listed under Bos taurus [18]) was “inactive” each time. Also, the inhibition result in test [7] is “inactive”. Moreover, the Selectivity ratio (in the test filed under Homo sapiens [8]; in the test listed under Homo sapiens [9]; in the test listed under Homo sapiens [10]; in the test listed under Homo sapiens [11]; in the test filed under Homo sapiens [12]; in [13]) was above 63 in each case. Further, the Selectivity ratio in test [14] is above 63.

On Coagulation factor XI [1], `O=c1c2ccccc2nc(-c2cccc(OS(=O)(=O)O)c2)n1CCCCCCn1c(-c2cccc(OS(=O)(=O)O)c2)nc2ccccc2c1=O` displayed an IC50 of 53 µM. Also, at Coagulation factor XI [2], the inhibition stood at 96%. Moreover, the inhibition entry (in [3]; in test [4]; in [5]; in test [17]; in test [6]; in the test listed under Bos taurus [18]) was “inactive” in each case. For the same compound, in test [7], the inhibition result was “inactive”. The Selectivity ratio (in the test filed under Homo sapiens [8]; in the test listed under Homo sapiens [9]; in the test listed under Homo sapiens [10]; in the test filed under Homo sapiens [11]; in the test filed under Homo sapiens [12]; in test [13]) was above 63 throughout. The Selectivity ratio in [14] was above 63.

`O=c1c2ccccc2nc(-c2ccc(OS(=O)(=O)O)cc2)n1CCCCCCCCCCn1c(-c2ccc(OS(=O)(=O)O)cc2)nc2ccccc2c1=O` gave a half-maximal inhibitory concentration (IC50) at Coagulation factor XI [1] of 16.6 µM. In addition, the inhibition on Coagulation factor XI [2] stood at 95%. Further, the inhibition entry in test [3], in test [4], in test [5], in [6] and in test [7] was “inactive” each time. Further, the Selectivity ratio was above 63 in the test listed under Homo sapiens [8]; above 63 in the test listed under Homo sapiens [9]; above 63 in the test listed under Homo sapiens [10]; above 25 in the test listed under Homo sapiens [11]; above 63 in the test filed under Homo sapiens [12]; above 25 in test [13]. Moreover, in test [14], the Selectivity ratio is above 63. Also, the inhibition result (in test [15]; in the test filed under Bos taurus [16]) was “Active” throughout.

`O=c1c2ccccc2nc(-c2ccc(OS(=O)(=O)O)cc2)n1CCCCCCCCn1c(-c2ccc(OS(=O)(=O)O)cc2)nc2ccccc2c1=O` gave an IC50 against Coagulation factor XI [1] of 20 µM. Further, the inhibition on Coagulation factor XI [2] is 81%. Besides, the inhibition result (in [3]; in test [4]; in test [5]; in test [17]; in test [6]; in the test filed under Bos taurus [18]) was “inactive” in each case. Further, the inhibition result in test [7] is “inactive”. For the same compound, the Selectivity ratio (in the test listed under Homo sapiens [8]; in the test listed under Homo sapiens [9]; in the test listed under Homo sapiens [10]; in the test filed under Homo sapiens [11]; in the test filed under Homo sapiens [12]; in test [13]) was above 63 throughout. In addition, the Selectivity ratio in [14] was above 63.

`O=c1c2ccccc2nc(-c2cccc(OS(=O)(=O)O)c2)n1Cc1ccccc1Cn1c(-c2cccc(OS(=O)(=O)O)c2)nc2ccccc2c1=O` registered a half-inhibitory concentration (IC50) against Coagulation factor XI [1] of 94 µM. Moreover, at Coagulation factor XI [2], the inhibition came out at 93%. The inhibition entry (in test [3]; in test [4]; in [5]; in test [17]; in [6]; in the test filed under Bos taurus [18]) was “inactive” each time. The inhibition entry in test [7] was “inactive”. Besides, the Selectivity ratio (in the test listed under Homo sapiens [8]; in the test filed under Homo sapiens [9]; in the test filed under Homo sapiens [10]; in the test listed under Homo sapiens [11]; in the test listed under Homo sapiens [12]; in test [13]) was above 63 in each case. Further, in test [14], the Selectivity ratio was above 63.
